“And” between values parts separate entries of the source, which are not always exact repeats. Equal values may be shown once.
How the values were obtained:
[1] = Clearance from dog plasma after intravenous injection of 1 mg/kg of compound; type: ADME, organism-based, Canis lupus familiaris; set-up: dose 1 mg/kg, route intravenous
[2] = target: Tissue-type plasminogen activator (Homo sapiens, UniProt P00750); test: Inhibitory activity against serine protease TPA
Summary of the method: (§1)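 Inhibition constants (Ki) for each serine protease are the average of at least two determinations, with assay variation of ±10%.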

[3] = Oral bioavailability (5 mg/kg, oral) was determined in dogs; type: ADME, organism-based, Canis lupus familiaris; conditions: dog, in vivo
Summary of the method: (§2)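 Dogs were given a single oral dose of 5 mg/kg as a suspension in 1% methocel. Oral bioavailability (F, %) was then determined.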

[4] = Oral bioavailability in dog after peroral injection of 5 mg/kg of compound; type: ADME, organism-based, Canis lupus familiaris; conditions: in vivo; summary of the method: as §2
Prothrombin = Prothrombin (Homo sapiens, UniProt P00734); test: Inhibition of Thrombin
Homo sapiens = species on record: Homo sapiens; test: concentration of compound in human required to double the activated thromboplastin time; type: functional
[5] = Area under curve was evaluated after intravenous injection of 1 mg/kg of compound in dogs; type: ADME, organism-based, Canis lupus familiaris; set-up: dose 1 mg/kg, route intravenous; conditions: dog, in vivo
Rattus norvegicus [6] = species on record: Rattus norvegicus; test: Final concentration in rat plasma; type: functional, organism-based
Summary of the method: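 Rats received an iv infusion at 10 µg/kg/min in saline for 120 min before a FeCl3 vascular insult. Plasma inhibitor level was measured at the end of the experiment.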

[7] = Half-life period after, intravenous injection of 1 mg/kg in rats; type: ADME, organism-based; set-up: dose 1 mg/kg, route intravenous; conditions: rat, in vivo
[8] = Clearance from rat plasma after intravenous injection of 1 mg/kg of compound; type: ADME, organism-based; set-up: dose 1 mg/kg, route intravenous
[9] = Half-life period after, intravenous injection of 1 mg/kg in dogs; type: ADME, organism-based, Canis lupus familiaris; set-up: dose 1 mg/kg, route intravenous; conditions: dog, in vivo
[10] = Partition coefficient (logP); type: physicochemical; conditions: octanol/water
Rattus norvegicus [11] = species on record: Rattus norvegicus; test: Antithrombotic activity was assessed from the associated plasma protein binding in rat, determined in a thrombin chromogenic assay; type: functional
[12] = Antithrombotic activity was assessed from the associated plasma protein binding in Human, determined in a thrombin chromogenic assay; type: functional
[13] = Oral bioavailability in rat after peroral injection of 10 mg/kg of compound; type: ADME, organism-based; conditions: in vivo
Summary of the method: (§3)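 Rats were given a single oral dose of 10 mg/kg as a suspension in 1% methocel. Oral bioavailability (F, %) was then determined.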

Coagulation factor X = Coagulation factor X (Homo sapiens, UniProt P00742); test: Inhibitory activity against serine protease Coagulation factor X; summary of the method: as §1
Rattus norvegicus [14] = species on record: Rattus norvegicus; test: concentration of compound in rat required to double the activated thromboplastin time; type: functional
[15] = Area under curve was evaluated after intravenous injection of 1 mg/kg of compound in rats; type: ADME, organism-based; set-up: dose 1 mg/kg, route intravenous; conditions: rat, in vivo
[16] = Half-life period after, peroral injection of 5 mg/kg in dogs; type: ADME, organism-based, Canis lupus familiaris; set-up: dose 5 mg/kg, route oral; conditions: dog, in vivo, po
[17] = Oral bioavailability in rat (dose 10 mg/kg p.o.); type: ADME, organism-based; conditions: in vivo; summary of the method: as §3
Plasma kallikrein = Plasma kallikrein (Homo sapiens, UniProt P03952); test: Inhibitory activity against serine protease plasma kallikrein; summary of the method: as §1
Plasminogen = Plasminogen (Homo sapiens, UniProt P00747); test: Inhibitory activity against serine protease plasmin
Serine protease 1 = Serine protease 1 (Homo sapiens, UniProt P07477); test: In vitro inhibition of human trypsin.; summary of the method: as §1
[18] = Oral bioavailability in rat (dose 10 mg/kg); type: ADME, organism-based; conditions: in vivo; summary of the method: as §3
[19] = concentration of compound in human plasma required to double the activated thromboplastin time; type: functional
Rattus norvegicus [20] = species on record: Rattus norvegicus; test: concentration of compound in rat plasma required to double the activated thromboplastin time; type: functional
[21] = Concentration of inhibitor in human plasma required to double the activated thromboplastin time; type: functional
Rattus norvegicus [22] = species on record: Rattus norvegicus; test: Concentration of inhibitor in rat plasma required to double the activated thromboplastin time; type: functional
Rattus norvegicus [23] = species on record: Rattus norvegicus; test: Antithrombotic activity was assessed from the associated plasma protein binding in Rats, determined in a thrombin chromogenic assay; type: functional
[24] = Oral bioavailability (5 mg/kg) was determined in dogs; type: ADME, organism-based, Canis lupus familiaris; conditions: dog, in vivo; summary of the method: as §2

Sequence of Coagulation factor X (P00742 41-179 limits assumed): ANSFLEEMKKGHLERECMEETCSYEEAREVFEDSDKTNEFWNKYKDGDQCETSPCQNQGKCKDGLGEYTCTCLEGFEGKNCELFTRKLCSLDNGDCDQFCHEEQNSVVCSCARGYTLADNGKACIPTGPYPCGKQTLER
Sequence of Coagulation factor X (P00742 235-488 limits assumed): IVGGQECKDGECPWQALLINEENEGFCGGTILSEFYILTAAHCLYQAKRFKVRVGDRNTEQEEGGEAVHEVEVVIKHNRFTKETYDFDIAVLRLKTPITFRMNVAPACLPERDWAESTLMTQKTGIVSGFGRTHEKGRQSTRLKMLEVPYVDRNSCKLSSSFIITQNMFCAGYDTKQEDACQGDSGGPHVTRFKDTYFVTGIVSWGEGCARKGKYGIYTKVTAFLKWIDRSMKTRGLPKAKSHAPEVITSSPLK
Sequence of Plasma kallikrein (P03952 20-390 limits assumed): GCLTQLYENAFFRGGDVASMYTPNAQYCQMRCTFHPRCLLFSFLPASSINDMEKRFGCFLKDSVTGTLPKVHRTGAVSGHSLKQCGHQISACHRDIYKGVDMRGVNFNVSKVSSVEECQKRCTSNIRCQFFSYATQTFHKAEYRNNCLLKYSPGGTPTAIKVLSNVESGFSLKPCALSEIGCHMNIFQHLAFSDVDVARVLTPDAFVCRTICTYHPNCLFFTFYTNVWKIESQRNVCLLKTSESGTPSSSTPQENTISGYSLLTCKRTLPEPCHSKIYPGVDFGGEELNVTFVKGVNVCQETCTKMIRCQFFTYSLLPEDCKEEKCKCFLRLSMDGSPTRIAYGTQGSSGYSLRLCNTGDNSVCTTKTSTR
Sequence of Plasma kallikrein (P03952 391-638 limits assumed): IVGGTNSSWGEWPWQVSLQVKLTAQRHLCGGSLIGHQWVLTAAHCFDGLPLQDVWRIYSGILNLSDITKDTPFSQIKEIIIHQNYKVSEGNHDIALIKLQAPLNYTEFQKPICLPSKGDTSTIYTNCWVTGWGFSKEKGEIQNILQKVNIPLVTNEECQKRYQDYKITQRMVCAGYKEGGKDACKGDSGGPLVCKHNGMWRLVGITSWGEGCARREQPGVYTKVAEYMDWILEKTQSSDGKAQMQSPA
Sequence of Serine protease 1 (P07477 whole entry): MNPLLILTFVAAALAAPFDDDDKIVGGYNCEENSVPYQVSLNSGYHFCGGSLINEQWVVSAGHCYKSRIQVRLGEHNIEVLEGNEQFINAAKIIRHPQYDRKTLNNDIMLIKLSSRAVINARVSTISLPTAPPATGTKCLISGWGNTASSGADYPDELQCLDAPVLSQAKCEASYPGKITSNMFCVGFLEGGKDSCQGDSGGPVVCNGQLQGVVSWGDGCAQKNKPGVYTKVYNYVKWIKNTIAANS
Sequence of Tissue-type plasminogen activator (P00750 whole entry): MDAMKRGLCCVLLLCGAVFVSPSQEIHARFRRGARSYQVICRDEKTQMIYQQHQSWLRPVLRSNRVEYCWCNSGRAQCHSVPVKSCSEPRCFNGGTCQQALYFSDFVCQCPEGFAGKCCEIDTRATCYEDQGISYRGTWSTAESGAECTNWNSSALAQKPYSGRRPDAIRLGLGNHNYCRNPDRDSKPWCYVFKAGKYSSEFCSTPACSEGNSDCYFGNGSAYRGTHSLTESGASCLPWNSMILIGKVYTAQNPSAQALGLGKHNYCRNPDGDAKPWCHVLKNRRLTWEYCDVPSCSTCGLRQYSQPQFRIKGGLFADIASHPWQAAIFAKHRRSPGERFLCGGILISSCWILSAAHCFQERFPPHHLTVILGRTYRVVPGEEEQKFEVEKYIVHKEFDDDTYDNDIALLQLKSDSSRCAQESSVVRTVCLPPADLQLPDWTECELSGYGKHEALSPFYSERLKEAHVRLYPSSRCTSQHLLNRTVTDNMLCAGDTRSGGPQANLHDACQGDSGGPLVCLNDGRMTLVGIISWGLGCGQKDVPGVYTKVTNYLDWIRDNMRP
Sequence of Plasminogen (P00747 97-580 limits assumed): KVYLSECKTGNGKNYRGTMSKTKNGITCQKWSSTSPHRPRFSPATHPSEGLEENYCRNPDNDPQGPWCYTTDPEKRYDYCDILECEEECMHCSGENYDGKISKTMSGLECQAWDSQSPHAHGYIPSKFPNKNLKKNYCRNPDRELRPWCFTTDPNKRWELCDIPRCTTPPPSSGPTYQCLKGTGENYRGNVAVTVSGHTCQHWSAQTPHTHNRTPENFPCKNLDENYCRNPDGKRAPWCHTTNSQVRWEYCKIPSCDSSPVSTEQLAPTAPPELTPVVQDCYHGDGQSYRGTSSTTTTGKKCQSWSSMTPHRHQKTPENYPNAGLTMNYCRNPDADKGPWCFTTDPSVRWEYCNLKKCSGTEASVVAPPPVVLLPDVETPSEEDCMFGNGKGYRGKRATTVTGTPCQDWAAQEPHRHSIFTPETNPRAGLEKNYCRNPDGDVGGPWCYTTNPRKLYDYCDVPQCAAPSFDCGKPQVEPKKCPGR
Sequence of Plasminogen (P00747 581-810 limits assumed): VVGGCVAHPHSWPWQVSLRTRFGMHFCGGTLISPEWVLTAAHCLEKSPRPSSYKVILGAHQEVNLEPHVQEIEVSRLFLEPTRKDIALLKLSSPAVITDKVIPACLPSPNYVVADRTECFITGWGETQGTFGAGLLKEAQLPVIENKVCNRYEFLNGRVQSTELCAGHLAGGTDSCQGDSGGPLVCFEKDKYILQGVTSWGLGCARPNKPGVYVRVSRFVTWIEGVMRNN

SMILES	Ki [2]	Ki (Prothrombin)	Ki (Coagulation factor X)	Ki (Plasma kallikrein)	Ki (Plasminogen)	Ki (Serine protease 1)	other results
NC1CCC(CNC(=O)[C@@H]2CCCN2C(=O)CC(c2ccccc2)c2ccccc2)CC1.O=C(O)C(F)(F)F (some centres not stated)	> 1000 µM	0.002 µM	980 µM	> 1000 µM	744 µM	0.353 µM and 0.35 µM	clearance [1]: 10.2 mL/min/kg; bioavailability [3]: 58%; bioavailability [4]: 58%; 2x APTT (Homo sapiens): 0.67 µM; AUC [5]: 3.81 µM·h; Concentration (Rattus norvegicus [6]): 1600 nM; half-life [7]: 4.47 h; clearance [8]: 23.2 mL/min/kg; half-life [9]: 2.92 h; logP [10]: 0.37; Activity (Rattus norvegicus [11]): 7%; Activity [12]: 7%; bioavailability [13]: 10%; 2x APTT (Rattus norvegicus [14]): 0.65 µM; AUC [15]: 1.7 µM·h; half-life [16]: 2.6 h; bioavailability [17]: 10%
NC1CCC(CNC(=O)[C@@H]2CCCN2C(=O)CC2c3ccccc3CCc3ccccc32)CC1.O=C(O)C(F)(F)F (some centres not stated)	–	0.017 µM	–	–	–	–	bioavailability [18]: 12%
CC(CC(=O)N1CCC[C@H]1C(=O)NCC1CCC(N)CC1)(c1ccccc1)c1ccccc1 (some centres not stated)	–	0.016 µM	–	–	–	17 µM	–
Cl.NC1CCC(CNC(=O)[C@@H]2CCCN2C(=O)CC(C2CCCCC2)C2CCCCC2)CC1 (some centres not stated)	84 µM	0.014 µM	220 µM	170 µM	176 µM	2.5 µM	2x APTT [19]: 7.1 µM; Concentration (Rattus norvegicus [6]): 658 nM; logP [10]: 1.96; 2x APTT (Rattus norvegicus [20]): 7.2 µM; Activity (Rattus norvegicus [11]): 6%; Activity [12]: 1%; bioavailability [17]: 56%
Cl.NC1CCC(CNC(=O)[C@@H]2CCCN2C(=O)CC2c3ccccc3C=Cc3ccccc32)CC1 (some centres not stated)	268 µM	0.003 µM	> 1000 µM	775 µM	414 µM	1.6 µM	logP [10]: 0.27; bioavailability [18]: 51%
CC1CNc2c(cccc2S(=O)(=O)N[C@@H](CCCNC(=N)N)C(=O)N2CCC(C)C[C@@H]2C(=O)O)C1 (single isomer, unassigned) [ARGATROBAN]	–	–	–	–	–	–	2x APTT [21]: 0.28 µM
NC1CCC(CNC(=O)[C@@H]2CCCN2C(=O)CC(c2ccccc2)c2ccccn2)CC1 (single isomer, unassigned; diastereomer 1)	> 1000 µM	0.0018 µM	370 µM	767 µM	> 1000 µM	0.89 µM	–
NC1CCC(CNC(=O)[C@@H]2CCCN2C(=O)CC(c2ccccc2)c2cccnc2)CC1 (single isomer, unassigned; diastereomer 1)	–	0.01 µM	–	–	–	2.8 µM	–
NC1CCC(CNC(=O)[C@@H]2CCCN2C(=O)CC(c2ccccc2)C2CCCCC2)CC1 (single isomer, unassigned; diastereomer 1)	–	0.008 µM	–	–	–	1.7 µM	–
NC1CCC(CNC(=O)[C@@H]2CCCN2C(=O)CC(c2ccccc2)c2ccncc2)CC1 (single isomer, unassigned; diastereomer 1)	–	0.029 µM	–	–	–	19 µM	–
NC1CCC(CNC(=O)[C@@H]2CCCN2C(=O)CC(c2cccnc2)c2ccc3c(c2)OCO3)CC1.O=C(O)C(F)(F)F (single isomer, unassigned; diastereomer 2)	> 500 µM	0.00028 µM	1000 µM	1000 µM	572 µM	2.6 µM	2x APTT (Rattus norvegicus [22]): 0.38 µM; 2x APTT [19]: 0.3 µM; logP [10]: -1.62; bioavailability [18]: < 5%
NC1CCC(CNC(=O)[C@@H]2CCCN2C(=O)CC(c2ccccc2)c2ccccn2)CC1 (single isomer, unassigned; diastereomer 2)	–	0.012 µM	–	–	–	5 µM	–
NC1CCC(CNC(=O)[C@@H]2CCCN2C(=O)CC(c2ccccc2)c2cccnc2)CC1.O=C(O)C(F)(F)F (single isomer, unassigned; diastereomer 2)	746 µM	0.0022 µM	> 1000 µM	476 µM	> 1000 µM	2.2 µM	2x APTT (Rattus norvegicus [22]): 0.59 µM; 2x APTT [19]: 0.47 µM; Activity (Rattus norvegicus [23]): 56%; bioavailability [24]: 8%; logP [10]: -0.64; Activity [12]: 35%
NC1CCC(CNC(=O)[C@@H]2CCCN2C(=O)CC(c2ccccc2)C2CCCCC2)CC1 (single isomer, unassigned; diastereomer 2)	–	0.004 µM	–	–	–	0.3 µM	–
NC1CCC(CNC(=O)[C@@H]2CCCN2C(=O)CC(c2ccccc2)c2ccncc2)CC1 (single isomer, unassigned; diastereomer 2)	436 µM	0.0034 µM	400 µM	> 1000 µM	744 µM	2.2 µM	–
NC1CCC(CNC(=O)[C@@H]2CCCN2C(=O)CC(c2ccccc2)c2cccnc2)CC1 (single isomer, unassigned; diastereomer 2)	–	–	–	–	–	–	Concentration (Rattus norvegicus [6]): 2890 nM
NC1CCC(CNC(=O)[C@@H]2CCCN2C(=O)CC(c2cccnc2)c2ccc3c(c2)OCO3)CC1 (single isomer, unassigned; diastereomer 2)	–	–	–	–	–	–	Concentration (Rattus norvegicus [6]): 4000 nM
NC1CCC(CNC(=O)[C@@H]2CCCN2C(=O)CC(c2cccnc2)c2ccc3c(c2)OCO3)CC1 (stereo in doubt)	–	0.0047 µM	–	–	–	1.9 µM	–

Reference: ChEMBL document CHEMBL1130225, “Synthesis of a series of potent and orally bioavailable thrombin inhibitors that utilize 3,3-disubstituted propionic acid derivatives in the P3 position” (J Med Chem, 1997)
